Experimental data published in PubChem BioAssay AID1217 (Sanford-Burnham Center for Chemical Genomics, 2008).
Among all 190,000 compounds or so, about 1,300 (0.68%) were called active. This is one part of a sample in which actives are shown more often than they occur. A number with no mark means an inactive call.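 How the source made its calls: active means primary screen inhibition at 20 µM above a set limit (cut at about 50% in these data); inactive means the rest.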

Tested on: diaphorase (Clostridium kluyveri)
Experiment: compounds blocking diaphorase resazurin reduction – biochemical, uHTS, resorufin fluorescence, counter-screen for diaphorase-coupled primary assays, primary screen (AID 1217);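 further: plate controls were DMSO with full reaction for no effect and wells lacking NADH for full effect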
Settings: diaphorase resazurin-to-resorufin fluorescence, NADH, 16 min; at 20 µM; stronger effect = higher value; bacterial (C. kluyveri) enzyme, not human
Outline: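 System: Diaphorase enzyme from Clostridium kluyveri | Amount: Enzyme working solution with 0.14 U/mL diaphorase | Benchmarks: No-NADH positive control and DMSO neutral control | Signal: Fluorescence of resorufin formed from resazurin, Ex 544/Em 590 nm | Schedule: 16-min room-temperature incubation before reading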

| SMILES | inhibition |
| --- | --- |
| CC(C)CC(=O)NC(=S)NNC(=O)c1cccc([N+](=O)[O-])c1 | 58.7% (active) |
| CN(CC#CCC(c1ccccc1)c1ccccc1)C(C)(C)C | 17.9% |
| O=[N+]([O-])c1c(NCCO)cc(Sc2nc3ccccc3s2)c2nonc12 | 58% (active) |
| COC(=O)c1ccc(/C=N\n2c(C)nnc2C)cc1 | -6.4% |
| COc1cccc(CN(C)CC(=O)Nc2ccccc2C(=O)Nc2ccccc2)c1 | 26.6% |
| COc1ccc(CC(NC(C)=O)C(=O)NC2CCN(C(=O)c3ccc(OC)c(OC)c3)CC2)cc1OC (stereo unspecified) | 10.9% |
| CCN(C(=O)COC(=O)c1ccc(COc2ccc3c(C)cc(=O)oc3c2)cc1)C1CCS(=O)(=O)C1 (stereo unspecified) | 0.7% |
| O=C(N/N=C/c1ccc(O)c(O)c1)C1c2ccccc2Oc2ccccc21 | 37.6% |
| Cc1cc(C(=O)N/N=C/c2ccc(N3CCOCC3)cc2)c(C)o1 | -7.7% |
| OC(C#CCN1CCOCC1)(c1ccccc1)C1CCCCC1 (stereo unspecified) | -10.7% |
| CN(C(=O)CSc1nnc(Nc2ccccc2)s1)C1CCS(=O)(=O)C1 (stereo unspecified) | 15% |
| C/C(=N\NC(=O)OC(C)(C)C)c1ccc[nH]1 | 1.8% |
| Cc1ccc(CNC(=O)Cn2c(=O)c3sccc3n(Cc3cccc([N+](=O)[O-])c3)c2=O)cc1 | -2.4% |
| COc1ccc2c(c1)C(C)=CC(C)(C)N2C(=O)Nc1ccccc1 | 74.3% (active) |
| CN1CCN(C(=O)C2=C[C@H](c3ccc4c(c3)OCO4)C[C@H](OCc3ccc(CO)cc3)O2)CC1 | 5.9% |
| COc1cccc(-n2cc(C(=O)O)c3ccccc3c2=O)c1 | 6.7% |
| COc1ccc(S(=O)(=O)Nc2cccnc2)c(Cl)c1Cl | 77.2% (active) |
| COc1cccc(NC(=S)N(Cc2ccc(C)cc2)Cc2ccccn2)c1 | 3.1% |
| CC(=O)NC1C(OCc2ccccc2)OC(COC(C)=O)C(OC(C)=O)C1OC(C)=O (stereo unspecified) | 9% |
| Cc1ccc(SCC(=O)c2sc(-c3ccccc3)nc2C)cc1 | 20.1% |
| CCOc1ccc(CN2CCCN(C)CC2)cc1 | 76.8% (active) |
| Cc1ccnc(Nc2nc3ccccc3s2)n1 | -16.3% |

| SMILES | inhibition |
| --- | --- |
| COc1ccc(NS(=O)(=O)c2cc(NC(=O)CC(=O)c3ccc([N+](=O)[O-])cc3)ccc2C)cc1 | -19.9% |
| O=S(=O)(Nc1ccc2cn[nH]c2c1)c1ccccc1 | 6.9% |
| CCC(C)(C)N=C(NC#N)Nc1cccnc1 | 59.6% (active) |
| COc1cccc(-c2ccc(C#N)c(SCC(=O)NCCc3ccc(Cl)cc3)n2)c1 | 7% |
| COCCN(C(=O)CCC(=O)Nc1nccs1)C(C(=O)NC(C)(C)C)c1ccc(Cl)cc1 (stereo unspecified) | 10.1% |
| OC(COc1ccc(CN2CCSCC2)cc1)CN1CCCCC1 (stereo unspecified) | 6.8% |
| O=C(COC(=O)/C=C/c1ccc(S(=O)(=O)N2CCCCCC2)cc1)NCc1ccccc1Cl | 7.9% |
| CC(C)c1ccc(Nc2nnc(SCC(=O)c3nnc(-c4ccccc4)o3)s2)cc1 | 18.8% |
| Brc1cc(/C=N/n2cnnc2)oc1Br | -5.6% |
| CC(C)(C)SCCNC(=O)c1cccc([N+](=O)[O-])c1 | 1.8% |
| CCOC(=O)N1CCN(C(=O)Cc2ccc(-n3c(=S)[nH]c4ccccc4c3=O)cc2)CC1 | 51.3% (active) |
| Cc1cccc(N2CCC(NCc3c(C(=O)N4CCCCC4)nc4c(C)cccn34)CC2)c1 | -5.4% |
| CN(CCc1cn[nH]c1)C(=O)CC1C(=O)NCCN1Cc1cccc(Oc2ccccc2)c1 (stereo unspecified) | 8.5% |
| COc1ccc(C(=O)NC(=S)NNC(=O)CCc2ccccc2)cc1 | 54% (active) |
| CCn1cc(C(=O)NCc2ccc3c(c2)OCO3)c2cc(OC)c(OC)cc2c1=O | 59.4% (active) |
| O=C(Oc1ccccc1)c1ccc2nccnc2c1 | 6.5% |
| COc1ccc(C[C@H]2CN3C(=NC[C@H]3C)N2CCNC(=O)CCC2CCCCC2)cc1 | 0.9% |
| CCN(CC)c1ccc2oc(=O)c(C)nc2c1 | 62.3% (active) |
| Cc1ccc(NS(=O)(=O)c2ccc(C)c(NC(=O)COc3ccc4ccccc4c3)c2)c(C)c1 | 30.9% |
| Cc1cccc(NC(=O)Nc2ccc3c(c2)OCO3)n1 | 18.3% |
| C(=N/Nc1cc(N2CCOCC2)nc(N2CCOCC2)n1)/c1ccccc1 | 65.9% (active) |
| COC(=O)C1CCN(C(=O)c2cc(=O)[nH]c3ccccc23)CC1 | 6.4% |

| SMILES | inhibition |
| --- | --- |
| CCN(CC)c1ccc(C(=O)N/N=C/c2ccc(N3CCOCC3)cc2)cc1 | 14.2% |
| CCSC1=NCCN1S(=O)(=O)c1ccc(F)cc1 | -9.8% |
| CN(C(=O)c1c(Cl)cnn1C)C12CC3CC(CC(C3)C1)C2 | 3.9% |
| Cc1ccc(S(=O)(=O)N(C)C)cc1NC(=O)/C=C/c1cccs1 | 15.5% |
| S=C(Cc1ccc(Cl)cc1)N1CCOCC1 | -0.3% |
| CCn1cc(C(=O)N2CCN(Cc3ccc4c(c3)OCO4)CC2)c2cc(OC)c(OC)cc2c1=O | 10.4% |
| Cc1cc(C)n(CC(=O)Nc2ccc([N+](=O)[O-])cc2)n1 | 19.4% |
| O=c1[nH]n2c(=O)c3c([nH]c2c1N=Nc1ccccc1)CCC3 | 20.3% |
| Cc1ccc(NC(=O)c2sc3nc(N)c(C#N)cc3c2N)cc1 | 18.4% |
| O=C(NCc1ccccn1)c1ccc2nc(-c3ccco3)c(-c3ccco3)nc2c1 | 51% (active) |
| Cn1c(SCC(=O)N2CCCc3ccccc32)nc2ccccc2c1=O | 5.1% |
| C=CCOc1c(CNn2cn[nH]c2=S)cccc1OC | 39.3% |
| CCN(CC)C(=O)Cn1cc(S(=O)(=O)CC(=O)NCc2ccc3c(c2)OCO3)c2ccccc21 | 10.1% |
| S=C(NCC1CCCO1)N1CCN(c2ccc(Cl)c(Cl)c2)CC1 (stereo unspecified) | 21.1% |
| Cn1c(-c2ccco2)nc2cc3ccccc3cc21 | 18.4% |
| COc1ccc(-c2[nH]ncc2/C=N/NC(=O)c2cc(Br)ccc2O)c(OC)c1 | 8.8% |
| COc1ccc(N(C(=O)c2ccc(C)cc2)S(=O)(=O)c2cccs2)cc1 | 18.3% |
| Cc1ccc2[nH]c(=O)c(CN3CCCCC3)c(-c3ccccc3)c2c1 | 68.3% (active) |
| COCCCNC(=S)NC(=O)c1ccc([N+](=O)[O-])cc1 | 9.4% |
| CCOc1ccc(CN2CCN(Cc3ccc(C)o3)CC2CCO)cc1 (stereo unspecified) | -6.4% |
| CCNc1ccc(C(=O)OCC(=O)N2c3ccccc3NC(=O)C2(C)C)cc1[N+](=O)[O-] | 19.8% |
| Cc1cc(C)cc(NC(=O)Cn2cnc3c(nnn3Cc3ccc(F)cc3)c2=O)c1 | 1.8% |
